Experiments:
[1] = tested on: HT-29; test: Cytotoxicity against human HT-29 cells after 72 hrs by MTT assay; type: functional; settings: HT-29, 72 h; for CC50: read-out: LC50 (the source's name)
Outline: (§1)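 MTT read-out after 72 h exposure at 37 °C in humidified 5% CO2, with five concentrations between 0.01 and 100. GI50 is 50% growth reduction versus untreated controls, TGI is complete growth inhibition, and LC50 is the concentration killing 50% of cells. Minimum three independent experiments.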

[2] = Cytotoxicity against human HTB-54 cells after 72 hrs by MTT assay; type: functional; settings: HTB-54, 72 h; for CC50: read-out: LC50 (the source's name); outline: as §1
[3] = Cytotoxicity against human 184B5 cells after 72 hrs by MTT assay; type: cell-based; settings: for GI50 at 72 h: 184B5 cells; for LC50 / TGI: 184b5, 72 h; outline: as §1
[4] = tested on: MCF7; test: Cytotoxicity against human MCF7 cells after 72 hrs by MTT assay; type: functional; settings: MCF7, 72 h; outline: as §1
[5] = Cytotoxicity against human BEAS2B cells after 72 hrs by MTT assay; type: cell-based, BEAS-2B; settings: for GI50 at 72 h: BEAS2B cells; for LC50 / TGI: beas-2b, 72 h; outline: as §1
[6] = tested on: CCRF-CEM; test: Cytotoxicity against human CCRF-CEM cells after 72 hrs by MTT assay; type: functional; settings: for CC50: read-out: LC50 (the source's name); outline: as §1

Structure (SMILES) | GI50 [1] [µM] | TGI [1] [µM] | CC50 [1] [µM] | GI50 [2] [µM] | TGI [2] [µM] | CC50 [2] [µM] | GI50 at 72 h [3] [µM] | LC50 [3] [µM] | TGI [3] [µM] | GI50 [4] [µM] | LC50 [4] [µM] | TGI [4] [µM] | GI50 at 72 h [5] [µM] | LC50 [5] [µM] | TGI [5] [µM] | GI50 [6] [µM] | TGI [6] [µM] | CC50 [6] [µM]
CSc1nc(NCc2ccccc2)c2cccnc2n1 | 87.1 | > 100 | > 100 | 5.08 | 51.6 | > 100 | 49 | > 100 | > 100 | 39.4 | > 100 | > 100 | 25.9 | 97.51 | 61.7 | 56.3 | 98.5 | > 100
COc1ccc(CNc2nc([Se]C)nc3ccccc23)cc1 | 73.6 | > 100 | > 100 | 33 | > 100 | > 100 | 75.6 | > 100 | > 100 | 42.2 | > 100 | 98.6 | > 100 | > 100 | > 100 | > 100 | > 100 | > 100
CSc1nc(NCCCCCO)c2cccnc2n1 | 63.9 | > 100 | > 100 | > 100 | > 100 | > 100 | > 100 | > 100 | > 100 | 48.9 | > 100 | > 100 | > 100 | > 100 | > 100 | > 100 | > 100 | > 100
COc1ccc(CNc2nc(SC)nc3ncccc23)cc1 | > 100 | > 100 | > 100 | > 100 | > 100 | > 100 | 34.2 | > 100 | 69.77 | 48.1 | > 100 | > 100 | 58.5 | > 100 | > 100 | > 100 | > 100 | > 100
CSc1nc(Nc2ccccc2)c2ccccc2n1 | 65.8 | > 100 | > 100 | 55.8 | > 100 | > 100 | > 100 | > 100 | > 100 | 78.4 | > 100 | > 100 | 54.8 | > 100 | > 100 | 74.6 | > 100 | > 100
CCCCC[Se]c1nc([Se]CCCCC)c2ccccc2n1 | > 100 | > 100 | > 100 | > 100 | > 100 | > 100 | 71.3 | > 100 | > 100 | 38.4 | > 100 | 95.1 | > 100 | > 100 | > 100 | 65.7 | > 100 | > 100
CCCCCSc1nc(NCc2ccc([Se]C)cc2)c2ccccc2n1 | 14.4 | > 100 | > 100 | 19.8 | 50 | 80.2 | 73 | > 100 | > 100 | 13 | > 100 | 75.2 | 31.2 | > 100 | > 100 | > 100 | > 100 | > 100
COc1ccc(CNc2nc(S)nc3ccccc23)cc1 | 6.49 | 28.6 | 63.9 | 13.5 | 45.5 | 77.6 | 7.83 | 69.23 | 36.55 | 7.08 | 78.4 | 36.5 | 6.13 | 70.18 | 32.5 | 10.4 | 41 | 71.6
CSc1nc(NCCCCc2ccccc2)c2ccccc2n1 | > 100 | > 100 | > 100 | > 100 | > 100 | > 100 | 28.5 | 78.6 | 53.55 | 32 | 95.9 | 64 | 6.81 | > 100 | > 100 | 47 | > 100 | > 100
CSc1ccc(CNc2nc(SC)nc3ccccc23)cc1 | 34.7 | > 100 | > 100 | 7.22 | 44.5 | 89.1 | 22 | > 100 | > 100 | 47.3 | > 100 | > 100 | 22.7 | 95.93 | 59.11 | > 100 | > 100 | > 100
COc1cc([C@@H]2c3cc4c(cc3[C@@H](O[C@@H]3O[C@@H]5CO[C@@H](C)O[C@H]5[C@H](O)[C@H]3O)[C@H]3COC(=O)[C@H]23)OCO4)cc(OC)c1O [ETOPOSIDE] | – | > 100 | > 100 | – | – | – | – | – | – | – | – | > 100 | – | – | – | 12.6 | 50.1 | > 100
CSc1ccc(CNc2nc([Se]C)nc3ccccc23)cc1 | 72.7 | > 100 | > 100 | 37.9 | 72.4 | > 100 | 37.1 | > 100 | > 100 | 54.1 | > 100 | > 100 | 35.9 | > 100 | 78.54 | 48.7 | 86.9 | > 100
[Se]=C=NCc1ccccc1 [BENZYLISOSELENOCYANATE] | 21 | 44.5 | 68.1 | 5.98 | 33.4 | 66.1 | 15.5 | 74.86 | 45.15 | 27.9 | 95.5 | 61.7 | 4.1 | 69.59 | 32.75 | 28.7 | 57.7 | 86.7
CCCCC[Se]c1nc([Se]CCCCC)c2cccnc2n1 | > 100 | > 100 | > 100 | 15.2 | 60.5 | > 100 | 52.8 | > 100 | > 100 | 40.8 | 94.6 | 67.7 | > 100 | > 100 | > 100 | > 100 | > 100 | > 100
[SeH]c1nc([SeH])c2cccnc2n1 | – | – | – | 4.03 | 7.93 | 68.4 | 0.71 | 67.5 | 8.26 | 9.83 | 82.7 | 46.1 | – | – | – | – | – | –
[SeH]c1nc(NCc2ccccc2)c2cccnc2n1 | 6.35 | 33.1 | > 100 | > 100 | > 100 | > 100 | 3.7 | > 100 | 9.13 | 0.03 | > 100 | > 100 | 8.4 | > 100 | > 100 | 30.5 | 68.9 | > 100
COc1ccc(CNc2nc([SeH])nc3ccccc23)cc1 | 71.6 | > 100 | > 100 | 7.11 | 60.9 | > 100 | 71.2 | > 100 | > 100 | 42.7 | > 100 | 94 | 37.4 | > 100 | > 100 | > 100 | > 100 | > 100
CCCCC[Se]c1nc(NCc2ccc(SC)cc2)c2ccccc2n1 | 83.6 | > 100 | > 100 | 40.4 | 81.3 | > 100 | 57.4 | > 100 | > 100 | 34.7 | 95.3 | 65 | 34.7 | > 100 | 88.21 | 35 | 83.9 | > 100
CSc1nc(NCCc2ccccc2)c2ccccc2n1 | 29.2 | 87.4 | > 100 | 50.6 | > 100 | > 100 | 8.3 | 88.58 | 46.88 | 80.3 | > 100 | > 100 | 41.9 | > 100 | 94.8 | 32.9 | 72.8 | > 100
